Here are results for 21 molecules from ChEMBL document CHEMBL3352769, “Discovery of glycine sulfonamides as dual inhibitors of sn-1-diacylglycerol lipase α and α/β-hydrolase domain 6” (J Med Chem, 2014).

Assay [1] concerns the target T1, Diacylglycerol lipase-alpha (Homo sapiens, UniProt Q9Y4D2).
T1 sequence (Q9Y4D2 whole entry): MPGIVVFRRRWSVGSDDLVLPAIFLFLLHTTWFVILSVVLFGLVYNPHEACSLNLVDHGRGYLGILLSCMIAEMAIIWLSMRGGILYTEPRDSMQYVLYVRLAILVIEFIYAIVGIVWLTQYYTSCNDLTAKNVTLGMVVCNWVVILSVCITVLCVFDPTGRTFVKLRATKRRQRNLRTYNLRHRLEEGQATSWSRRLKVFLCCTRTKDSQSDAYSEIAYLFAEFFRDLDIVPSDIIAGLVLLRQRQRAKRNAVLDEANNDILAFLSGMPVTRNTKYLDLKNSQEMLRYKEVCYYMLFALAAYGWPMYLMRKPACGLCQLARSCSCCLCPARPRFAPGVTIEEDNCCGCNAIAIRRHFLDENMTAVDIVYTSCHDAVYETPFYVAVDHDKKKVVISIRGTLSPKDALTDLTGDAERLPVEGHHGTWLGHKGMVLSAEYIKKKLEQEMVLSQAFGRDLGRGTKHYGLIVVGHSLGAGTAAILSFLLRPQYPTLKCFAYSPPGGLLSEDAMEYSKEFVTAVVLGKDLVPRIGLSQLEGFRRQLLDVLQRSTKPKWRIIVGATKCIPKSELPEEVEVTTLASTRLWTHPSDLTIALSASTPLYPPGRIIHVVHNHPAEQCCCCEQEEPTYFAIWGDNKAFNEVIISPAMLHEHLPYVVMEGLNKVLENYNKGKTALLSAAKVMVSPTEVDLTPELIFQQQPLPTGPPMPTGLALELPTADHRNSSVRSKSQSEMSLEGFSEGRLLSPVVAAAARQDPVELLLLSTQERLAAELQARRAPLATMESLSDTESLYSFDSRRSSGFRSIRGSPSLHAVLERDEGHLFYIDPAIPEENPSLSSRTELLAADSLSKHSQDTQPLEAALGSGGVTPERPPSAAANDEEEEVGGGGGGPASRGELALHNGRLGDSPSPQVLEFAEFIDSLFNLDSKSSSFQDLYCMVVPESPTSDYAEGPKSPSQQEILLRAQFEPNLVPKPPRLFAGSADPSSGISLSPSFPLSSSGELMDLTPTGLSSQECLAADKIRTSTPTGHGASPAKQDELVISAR
Kind of assay: Inhibition of human DAGLalpha expressed in HEK293T cell membranes. The format is cell-based, HEK-293T. The gist of the method:
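Colorimetric biochemical assay using para-nitrophenylbutyrate as substrate with membranes from HEK293 cells overexpressing human DAGL-α.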

Assay [2] addresses T2, Diacylglycerol lipase-alpha (Mus musculus) (UniProt Q6WQJ1).
T2 sequence (whole entry): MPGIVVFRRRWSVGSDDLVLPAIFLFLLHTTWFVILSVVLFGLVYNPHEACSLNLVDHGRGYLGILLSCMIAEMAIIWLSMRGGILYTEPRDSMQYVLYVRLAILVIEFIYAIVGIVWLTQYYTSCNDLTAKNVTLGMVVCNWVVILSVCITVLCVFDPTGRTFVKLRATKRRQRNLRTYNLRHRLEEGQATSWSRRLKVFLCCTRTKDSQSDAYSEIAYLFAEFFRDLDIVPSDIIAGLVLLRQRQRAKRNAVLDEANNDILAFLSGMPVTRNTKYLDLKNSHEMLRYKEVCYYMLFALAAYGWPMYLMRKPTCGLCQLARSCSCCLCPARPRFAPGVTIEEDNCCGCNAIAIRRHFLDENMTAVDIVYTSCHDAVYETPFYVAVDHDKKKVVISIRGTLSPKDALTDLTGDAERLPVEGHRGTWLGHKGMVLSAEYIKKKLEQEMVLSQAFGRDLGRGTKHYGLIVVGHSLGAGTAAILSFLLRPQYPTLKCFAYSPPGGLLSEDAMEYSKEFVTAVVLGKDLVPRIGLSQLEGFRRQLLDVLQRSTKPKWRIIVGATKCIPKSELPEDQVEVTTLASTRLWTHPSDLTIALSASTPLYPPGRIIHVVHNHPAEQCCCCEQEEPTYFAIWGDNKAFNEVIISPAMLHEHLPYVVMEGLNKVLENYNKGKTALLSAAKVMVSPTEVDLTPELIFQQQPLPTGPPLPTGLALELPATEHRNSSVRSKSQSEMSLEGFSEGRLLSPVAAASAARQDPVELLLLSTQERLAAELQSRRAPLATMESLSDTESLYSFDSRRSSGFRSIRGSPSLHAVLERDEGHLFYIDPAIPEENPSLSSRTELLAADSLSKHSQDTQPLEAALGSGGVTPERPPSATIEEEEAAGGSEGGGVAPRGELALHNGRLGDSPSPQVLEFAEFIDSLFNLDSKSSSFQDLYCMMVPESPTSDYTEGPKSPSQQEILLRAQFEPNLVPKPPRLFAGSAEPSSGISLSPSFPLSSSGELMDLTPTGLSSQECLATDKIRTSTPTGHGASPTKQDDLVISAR
In words: Inhibition of MB064 labeling of DAGLalpha in mouse brain homogenates by activity based protein profiling assay.

In assay [3] the target is T3, Monoacylglycerol lipase ABHD6 (Homo sapiens, UniProt Q9BV23).
T3 sequence (Q9BV23 whole entry): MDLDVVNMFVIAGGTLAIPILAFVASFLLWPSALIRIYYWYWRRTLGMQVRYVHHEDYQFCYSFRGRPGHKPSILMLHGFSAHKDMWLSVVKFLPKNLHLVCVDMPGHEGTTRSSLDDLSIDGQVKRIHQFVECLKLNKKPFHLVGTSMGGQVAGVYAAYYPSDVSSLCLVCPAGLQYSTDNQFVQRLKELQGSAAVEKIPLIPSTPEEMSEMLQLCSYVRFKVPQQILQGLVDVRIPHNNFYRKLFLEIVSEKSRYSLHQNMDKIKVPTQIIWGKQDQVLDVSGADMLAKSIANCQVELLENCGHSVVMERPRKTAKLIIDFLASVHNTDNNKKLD
In words: (§1) Inhibition of human ABHD6 expressed in HEK293T cell membranes assessed as reduction in glycerol production using 2-arachidonoyl glycerol substrate. Format: cell-based, HEK-293T. The gist of the method: (§2)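 Human ABHD6 membranes from transiently transfected HEK293T (0.04 µg/µL final) in HEMNB buffer, pH 7.4, preincubated 30 min with inhibitor. 2-AG (25 µM) added with glycerol kinase/GPO/HRP (0.2 U/mL), 0.125 mM ATP and 10 µM Amplifu Red. Resorufin fluorescence read every 5 min for 75 min at 21°C; slopes over 10–35 min, normalized; N = 2, n = 2.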

Assay [4] has as its target T4, Monoacylglycerol lipase ABHD6 (Homo sapiens) (UniProt Q9BV23).
T4 sequence (whole entry): T3 sequence (Q9BV23 whole entry)
Described as §1. Conditions: HEK-293T. The format is cell-based. In outline:
as §2

Assay [5] deals with T5, Monoacylglycerol lipase ABHD6 (Mus musculus) (UniProt Q8R2Y0).
T5 sequence (whole entry): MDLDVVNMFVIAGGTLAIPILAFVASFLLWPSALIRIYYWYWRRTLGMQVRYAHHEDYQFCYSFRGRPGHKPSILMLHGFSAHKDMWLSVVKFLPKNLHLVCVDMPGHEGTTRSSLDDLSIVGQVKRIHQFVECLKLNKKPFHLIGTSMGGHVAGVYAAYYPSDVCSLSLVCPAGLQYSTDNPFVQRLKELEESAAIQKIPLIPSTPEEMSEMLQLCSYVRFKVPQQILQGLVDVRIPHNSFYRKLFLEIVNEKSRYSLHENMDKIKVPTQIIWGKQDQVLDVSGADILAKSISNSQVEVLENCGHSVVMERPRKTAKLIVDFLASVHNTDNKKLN
In words: Inhibition of TAMRA-FP labeling of ABHD6 in mouse brain homogenates at 20 uM by activity based protein profiling assay. The format is tissue-based. Conditions: in the assay text read “MB064” for “TAMRA-FP”. In outline: (§3)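 Mouse brain membrane proteome (2.0 mg/mL) preincubated 30 min at rt with inhibitor or DMSO vehicle, then labeled 15 min at rt with ABP 1 (250 nM final) or TAMRA-FP (500 nM final). Gel-based read-out: lane band intensity corrected for total protein loading by Coomassie stain, vehicle set to 100%.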

For assay [6], the species on record is Mus musculus. Kind of assay: Inhibition of MAGL labeling in mouse brain homogenates at 20 uM by activity based protein profiling assay. Format: tissue-based. The gist of the method: as §3
The target in assay [7] is T2, Diacylglycerol lipase-alpha (Mus musculus). Kind of assay: (§4) Inhibition of MB064 labeling of DAGLalpha in mouse brain homogenates by activity based protein profiling assay. The format is tissue-based. In outline:
(§5)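 Endogenous DAGL-α in mouse brain membrane proteome: inhibitors at a range of concentrations, 30 min at rt, then probe 1 for 10 min at rt. Quenched in SDS sample buffer, resolved on 10% SDS-PAGE, fluorescence scanned. Remaining activity taken from integrated band intensity; IC50 from dose-response curve (SEM, n = 3).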

Assay [8] has as its target T6, Diacylglycerol lipase-alpha (Mus musculus, UniProt Q6WQJ1).
T6 sequence (Q6WQJ1 whole entry): T2 sequence (whole entry)
Described as §4. Format: tissue-based. The gist of the method:
as §5

Assay [9] addresses T1, Diacylglycerol lipase-alpha. Kind of assay: Inhibition of human DAGLalpha expressed in HEK293T cell membranes assessed as reduction in hydrolysis of inhibition of [14C]-sn-1-oleoyl-2-arachidonoyl-glycerol. Format: cell-based, HEK-293T.

Active and inactive are the calls of the source. The calls are words filed in the database; no cut-off is given here. Some results are limits rather than exact numbers.

The IC50 is the midpoint of a concentration-inhibition curve. Low values mean inhibition by little substance, high ones a need for much substance. Take `CC1(C)CCc2cc(S(=O)(=O)N(Cc3cccc(Oc4ccccc4)c3)Cc3nnn[nH]3)ccc2O1`: the IC50 in assay [1] was more than 10000 nM.
Same read-out and setting: then `CC1(C)CCc2cc(S(=O)(=O)N(CC#N)Cc3cccc(Oc4ccccc4)c3)ccc2O1`, with more than 10000 nM; and `CC1(C)CCc2cc(S(=O)(=O)N(CC(=O)O)Cc3cccc(Oc4ccc(C(F)(F)F)cn4)c3)ccc2O1`, with 143 nM; and `CC1(C)CCc2cc(S(=O)(=O)N(CCN)Cc3ccc(Oc4ccccc4)cc3)ccc2O1`, with 512 nM.
Same read-out and setting: then `O=C(O)CN(Cc1ccc(Oc2ccc(C(F)(F)F)cn2)cc1)S(=O)(=O)c1ccc(Cl)cc1`, with 302 nM.
In assay [1], `COC(=O)CN(Cc1ccc(Oc2ccccc2)cc1)S(=O)(=O)c1ccc2c(c1)CCC(C)(C)O2` gave an IC50 of more than 10000 nM.
The Ki is a dissociation constant, usually derived from enzyme kinetics or from competition with a known ligand. Turning to `CC1(C)CCc2cc(S(=O)(=O)N(CC(=O)O)Cc3ccc(Oc4ccc(C(F)(F)F)cn4)cc3)ccc2O1`, the inhibition result in assay [2], in assay [4] and in assay [7] was “Dose-dependent effect” throughout. Besides, the IC50 in assay [1] was determined as 65 nM; in assay [8], 743 nM. For the same molecule, the Ki in [3] came out at 2700 nM. Also, the inhibition entry in assay [5] is “Active”. Further, the inhibition entry in [6] is “inactive”.
As for `CC1(C)CCc2cc(S(=O)(=O)N(CC(=O)O)Cc3ccc(Oc4ccccc4)cc3)ccc2O1`, the inhibition entry in assay [2], in [4] and in assay [7] was “Dose-dependent effect” in each case. In addition, the IC50 in assay [1] stood at 18 nM; in assay [8], 124 nM. For the same molecule, the Ki in assay [3] came to 800 nM; in assay [9], 700 nM. Moreover, the inhibition result in [5] is “Active”. In assay [6], the inhibition result was “inactive”.
Molecule `CC1(C)CCc2cc(S(=O)(=O)N(CCO)Cc3cccc(Oc4ccccc4)c3)ccc2O1` gave an IC50 in assay [1] of more than 10000 nM.
With `O=C(O)CN(Cc1ccc(Oc2ccccc2)cc1)C(=O)c1c(Cl)cccc1Cl`, the half-inhibitory concentration (IC50) in assay [1] is more than 10000 nM.
Take `CC1(C)CCc2cc(S(=O)(=O)N(CCOC(=O)N3CCCCC3)Cc3cccc(Oc4ccccc4)c3)ccc2O1`: the IC50 in [1] was more than 10000 nM.
The molecule `CC1(C)CCc2cc(S(=O)(=O)N(CC(N)=O)Cc3cccc(Oc4ccccc4)c3)ccc2O1` gave an IC50 in [1] of more than 10000 nM.
In the case of `O=C(O)CN(Cc1ccc(Oc2ccccc2)cc1)S(=O)(=O)c1c(Cl)cccc1Cl`, it took 695 nM to reach half-maximal inhibition in [1] (IC50).
Still for that read-out and setting: then `O=C(O)CN(Cc1ccc(Oc2ccccc2)cc1)S(=O)(=O)c1ccc(Cl)cc1`, with 66 nM.
As for `CC1(C)CCc2cc(S(=O)(=O)N(CC(=O)O)Cc3cccc(Oc4ccccc4)c3)ccc2O1`, the inhibition entry in [2], in [4] and in assay [7] was “Dose-dependent effect” each time. The IC50 in assay [1] worked out at 56 nM; in assay [8], 355 nM. For the same molecule, the Ki in assay [3] turned out to be 18300 nM. The inhibition entry in assay [5] was “Active”. For the same molecule, in assay [6], the inhibition entry is “inactive”.
Molecule `CC1(C)CCc2cc(S(=O)(=O)N(CC(=O)NCCOCCN)Cc3ccc(Oc4ccccc4)cc3)ccc2O1` gave an IC50 in [1] of more than 10000 nM.
On the same count and under the same terms, then `CC1(C)CCc2cc(S(=O)(=O)N(CC(=O)O)Cc3ccccc3Oc3ccccc3)ccc2O1`, with 185 nM; and `O=C(O)CN(Cc1cccc(Oc2ccccc2)c1)S(=O)(=O)c1c(Cl)cccc1Cl`, with 1600 nM; and `O=C(O)CN(Cc1cccc(Oc2ccccc2)c1)S(=O)(=O)c1ccc(Cl)cc1`, with 91 nM.
Still for that read-out and setting: with `O=C(O)CN(Cc1ccc(Oc2ccc(C(F)(F)F)cn2)cc1)C(=O)c1ccc(Cl)cc1` the figure was more than 10000 nM; with `O=C(O)CN(Cc1ccc(Oc2ccccc2)cc1)C(=O)c1ccc(Cl)cc1`, more than 10000 nM.
